Source: ChEMBL document CHEMBL2440017, “Discovery of a potent, selective, and orally bioavailable histamine H3 receptor antagonist SAR110068 for the treatment of sleep-wake disorders” (Bioorg Med Chem Lett, 2013)
Activity calls are given as the source filed them. No cut-off for these calls is given here.

Key:
Rattus norvegicus [1] = experiment: Awakening activity in rat assessed as increased wakefulness at 3 to 10 mg/kg, po after 4 hrs; assay type: functional, organism-based
Summary of the method: (§1)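 Rats given compound orally at 3 or 10 mg/kg, or reference drugs i.p. or p.o. at 10 mg/kg. EEG recorded during the light phase and scored as wakefulness, slow wave sleep and REM sleep. Time-course analysis of the effects.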

Rattus norvegicus [2] = experiment: Awakening activity in rat assessed as decrease in slow wave and REM sleep at 3 to 10 mg/kg, po; assay type: functional, organism-based; summary of the method: as §1
Rattus norvegicus [3] = experiment: Awakening activity in rat assessed as increased wakefulness at 3 to 10 mg/kg, po; assay type: functional, organism-based; summary of the method: as §1
Cynomolgus monkey = experiment: Cardiotoxicity in cynomolgus monkey assessed as PR, QRS, QTc interval at 10 mg/kg, iv; assay type: toxicity, organism-based, Macaca fascicularis; parameters: dose 10 mg/kg, route intravenous; details: in vivo
Summary of the method: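 Anaesthetized cynomolgus monkeys dosed 10 mg/kg i.v. Arterial blood pressure, heart rate and ECG (PR, QRS, QTc intervals) monitored. Plasma drug sampled at 5, 15 and 30 min post-dose.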

Mus musculus = experiment: Toxicity in mouse assessed as tremors at 100 mg/kg, po; assay type: organism-based; parameters: dose 100 mg/kg, route oral; details: in vivo
Salmonella typhimurium [4] = experiment: Genotoxicity in Salmonella typhimurium at 3 to 1000 ug/ml by Ames 2 test in presence of human liver microsomes; assay type: toxicity, organism-based; details: salmonella enterica subsp. enterica serovar typhimurium
Summary of the method: (§2)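 Ames II and micronucleus tests, Ames over 3–1000 µg/mL and MNT over 5–950 µg/mL. Each run with and without metabolic activation by human liver microsome preparations.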

[5] = biological target: Voltage-gated inwardly rectifying potassium channel KCNH2 (Homo sapiens, UniProt Q12809); experiment: Inhibition of human ERG expressed in CHO cells by patch-clamp technique; assay type: cell-based
Summary of the method: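 hERG current recorded by whole-cell patch clamp in CHO cells stably transfected with the human ERG gene.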

Salmonella typhimurium [6] = experiment: Genotoxicity in Salmonella typhimurium at 3 to 1000 ug/ml by Ames 2 test; assay type: toxicity, organism-based; details: salmonella enterica subsp. enterica serovar typhimurium; summary of the method: as §2
[7] = Activation of p-glycoprotein (unknown origin); details: human
[8] = Inhibition of p-glycoprotein (unknown origin); details: human
[9] = Induction of CYP450 in human hepatocytes at 1 to 60 uM; assay type: ADME, cell-based, Hepatocyte
Summary of the method: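 Human hepatocytes (n = 4) exposed at 1–60 concentration and examined for induction of CYP isoforms.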

[10] = Ratio of AUC (0 to infinity) in Sprague-Dawley rat brain to AUC (0 to infinity) in Sprague-Dawley rat at 2 mg/kg, iv; assay type: ADME, organism-based; parameters: dose 2 mg/kg, route intravenous; details: read-out: Ratio AUC
Summary of the method: (§3)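 Male Sprague–Dawley rats received 2 mg/kg i.v. (0.5 mg/mL in saline) or 10 mg/kg p.o. (1.0 mg/mL in 0.5% MC/0.2% Tween80). Plasma and brain AUC0-inf were measured, and the B/P ratio was calculated from i.v. AUC0-inf.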

[11] = AUC in Sprague-Dawley rat brain at 10 mg/kg, po; assay type: ADME, organism-based; parameters: dose 10 mg/kg, route oral
Summary of the method: (§4)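 Oral gavage at 10 mg/kg to male OF1 mice (vehicle 5% DMSO/0.5% MC/0.2% Tween80, 1.0 mg/mL) or male Sprague-Dawley rats (vehicle 0.5% MC/0.2% Tween80, 1.0 mg/mL). Plasma and brain exposure and half-life determined.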

[12] = Oral bioavailability in Sprague-Dawley rat plasma at 10 mg/kg; assay type: ADME, organism-based; summary of the method: as §3
[13] = AUC (0 to infinity) in Sprague-Dawley rat plasma at 10 mg/kg, po; assay type: ADME, organism-based; parameters: time infinity, dose 10 mg/kg, route oral; summary of the method: as §4
Plasma [14] = experiment: Clearance in Sprague-Dawley rat plasma at 2 mg/kg, iv; assay type: ADME, organism-based; parameters: dose 2 mg/kg, route intravenous; details: in vivo
Summary of the method: (§5)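 Male OF1 mice or male Sprague-Dawley rats, single 2 mg/kg i.v. dose. Mouse vehicle 50% 1-methyl-2-pyrrolidinone in saline at 1.0 mg/mL; rat vehicle saline at 0.5 mg/mL. Plasma and brain levels followed over time; AUC0-inf, t1/2 and clearance derived from exposure. Brain/plasma ratio uses i.v. AUC0-inf.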

[15] = AUC (0 to infinity) in Sprague-Dawley rat plasma at 2 mg/kg, iv; assay type: ADME, organism-based; parameters: time infinity, dose 2 mg/kg, route intravenous; summary of the method: as §5
[16] = Elimination half life in OF1 mouse brain at 2 mg/kg, iv; assay type: ADME, organism-based; parameters: dose 2 mg/kg, route intravenous; details: read-out: beta t1/2 (converted); summary of the method: as §5
[17] = Elimination half life in OF1 mouse plasma at 10 mg/kg, po; assay type: ADME, organism-based; parameters: dose 10 mg/kg, route oral; details: read-out: beta t1/2 (converted); summary of the method: as §4
[18] = Oral bioavailability in OF1 mouse plasma at 10 mg/kg; assay type: ADME, organism-based
Summary of the method: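 Male OF1 mice received 2 mg/kg i.v. (1.0 mg/mL in 50% 1-methyl-2-pyrrolidinone/saline) or 10 mg/kg p.o. (1.0 mg/mL in 5% DMSO/0.5% MC/0.2% Tween80). Plasma and brain AUC0-inf were measured, and the B/P ratio was calculated from i.v. AUC0-inf.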

[19] = AUC (0 to infinity) in OF1 mouse plasma at 2 mg/kg, iv; assay type: ADME, organism-based; parameters: dose 2 mg/kg, route intravenous, time infinity; summary of the method: as §5
[20] = Elimination half life in OF1 mouse plasma at 2 mg/kg, iv; assay type: ADME, organism-based; parameters: dose 2 mg/kg, route intravenous; details: read-out: beta t1/2 (converted); summary of the method: as §5
Cytochrome P450 2D6 = Cytochrome P450 2D6 (Homo sapiens, UniProt P10635); experiment: Inhibition of CYP2D6 (unknown origin); assay type: ADME
CYP3A4 [21] = biological target: T1, CYP3A4 (Homo sapiens, UniProt P08684); experiment: Inhibition of CYP3A4 (unknown origin) at 0.5 uM; assay type: ADME
Hepatocyte = experiment: Clearance in human hepatocytes; assay type: ADME, cell-based
Summary of the method: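 Human hepatocytes in vitro, n = 4 preparations. Metabolic clearance expressed per 10^6 hepatocytes per hour. Also tested at a lower 0.5 concentration to check for concentration dependence.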

CYP3A4 [22] = biological target: T1, CYP3A4; experiment: Inhibition of CYP3A4 (unknown origin) at 5 uM; assay type: ADME
[23] = Metabolic stability in rabbit microsomes; assay type: ADME, Oryctolagus cuniculus, Microsome
Summary of the method: (§6)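 Percentage biotransformation measured in vitro in liver microsomes of each species.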

[24] = Metabolic stability in monkey microsomes; assay type: ADME, Macaca mulatta, Microsome; details: rhesus monkey; summary of the method: as §6
[25] = Metabolic stability in mouse microsomes; assay type: ADME, Microsome; summary of the method: as §6
Plasma [26] = experiment: Metabolic stability in sheep plasma; assay type: ADME, cell-free, Ovis aries
Summary of the method: (§7)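 Compound stability measured in plasma of each species in vitro.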

Plasma [27] = experiment: Metabolic stability in dog plasma; assay type: ADME, cell-free, Canis lupus familiaris; summary of the method: as §7
Plasma [28] = experiment: Metabolic stability in monkey plasma; assay type: ADME, cell-free, Macaca mulatta; details: rhesus monkey; summary of the method: as §7
[29] = Metabolic stability in guinea pig plasma; assay type: ADME, cell-free, Cavia porcellus; summary of the method: as §7
Plasma [30] = experiment: Metabolic stability in rat plasma; assay type: ADME, cell-free; summary of the method: as §7
Plasma [31] = experiment: Metabolic stability in mouse plasma; assay type: ADME, cell-free; summary of the method: as §7
[32] = biological target: Histamine H3 receptor (Cavia porcellus) (UniProt Q9JI35); experiment: Antagonist activity at histamine H3 receptor in guinea pig ileum assessed as inhibition of RAMH-induced inhibition of electrical field-stimulated contraction; assay type: tissue-based
Summary of the method: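 Isolated guinea pig ileum contracted by electrical field stimulation. Contractions inhibited with the H3 agonist RAMH; test compound examined for competitive antagonism of this RAMH effect.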

Histamine H3 receptor = Histamine H3 receptor (Homo sapiens, UniProt Q9Y5N1); experiment: Antagonist activity at human histamine H3 receptor expressed in CHO cells co-expressing CRE-Luc; assay type: functional, cell-based
[33] = Drug degradation in gastrointestinal tract simulation medium after 48 hrs at room temperature; assay type: physicochemical; details: read-out: Drug degradation
Summary of the method: (§8)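 Compound kept 48 h at room temperature in water, aqueous solutions of pH 1.0–7.4, DMSO, or GI-tract simulation medium. Percent degradation measured.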

[34] = Drug degradation in aqueous solution at pH 1.0 to 7.4 after 48 hrs at room temperature; assay type: physicochemical; details: read-out: Drug degradation; summary of the method: as §8
[35] = Drug degradation in DMSO after 48 hrs at room temperature; assay type: physicochemical; details: read-out: Drug degradation; summary of the method: as §8
[36] = Drug degradation in water after 48 hrs at room temperature; assay type: physicochemical; details: read-out: Drug degradation; summary of the method: as §8
[37] = Lipophilicity, log P of the compound; assay type: physicochemical; details: octanol/water
Summary of the method: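 clogP calculated with ACD/Labs methods.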

T1 sequence (P08684 whole entry): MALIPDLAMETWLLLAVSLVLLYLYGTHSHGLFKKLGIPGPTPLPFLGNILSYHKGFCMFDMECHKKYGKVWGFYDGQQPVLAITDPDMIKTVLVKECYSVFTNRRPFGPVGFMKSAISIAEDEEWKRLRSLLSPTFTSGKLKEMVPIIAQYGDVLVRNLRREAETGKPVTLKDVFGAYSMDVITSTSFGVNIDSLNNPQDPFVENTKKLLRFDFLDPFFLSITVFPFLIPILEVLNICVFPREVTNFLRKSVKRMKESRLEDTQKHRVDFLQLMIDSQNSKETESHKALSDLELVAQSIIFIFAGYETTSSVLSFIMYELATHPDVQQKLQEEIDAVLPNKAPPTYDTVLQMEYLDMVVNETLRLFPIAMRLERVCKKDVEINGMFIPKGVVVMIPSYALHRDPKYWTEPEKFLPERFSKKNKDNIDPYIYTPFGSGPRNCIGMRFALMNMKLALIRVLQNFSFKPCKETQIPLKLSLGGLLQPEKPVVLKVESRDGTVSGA
Sequence of Voltage-gated inwardly rectifying potassium channel KCNH2 (Q12809 whole entry): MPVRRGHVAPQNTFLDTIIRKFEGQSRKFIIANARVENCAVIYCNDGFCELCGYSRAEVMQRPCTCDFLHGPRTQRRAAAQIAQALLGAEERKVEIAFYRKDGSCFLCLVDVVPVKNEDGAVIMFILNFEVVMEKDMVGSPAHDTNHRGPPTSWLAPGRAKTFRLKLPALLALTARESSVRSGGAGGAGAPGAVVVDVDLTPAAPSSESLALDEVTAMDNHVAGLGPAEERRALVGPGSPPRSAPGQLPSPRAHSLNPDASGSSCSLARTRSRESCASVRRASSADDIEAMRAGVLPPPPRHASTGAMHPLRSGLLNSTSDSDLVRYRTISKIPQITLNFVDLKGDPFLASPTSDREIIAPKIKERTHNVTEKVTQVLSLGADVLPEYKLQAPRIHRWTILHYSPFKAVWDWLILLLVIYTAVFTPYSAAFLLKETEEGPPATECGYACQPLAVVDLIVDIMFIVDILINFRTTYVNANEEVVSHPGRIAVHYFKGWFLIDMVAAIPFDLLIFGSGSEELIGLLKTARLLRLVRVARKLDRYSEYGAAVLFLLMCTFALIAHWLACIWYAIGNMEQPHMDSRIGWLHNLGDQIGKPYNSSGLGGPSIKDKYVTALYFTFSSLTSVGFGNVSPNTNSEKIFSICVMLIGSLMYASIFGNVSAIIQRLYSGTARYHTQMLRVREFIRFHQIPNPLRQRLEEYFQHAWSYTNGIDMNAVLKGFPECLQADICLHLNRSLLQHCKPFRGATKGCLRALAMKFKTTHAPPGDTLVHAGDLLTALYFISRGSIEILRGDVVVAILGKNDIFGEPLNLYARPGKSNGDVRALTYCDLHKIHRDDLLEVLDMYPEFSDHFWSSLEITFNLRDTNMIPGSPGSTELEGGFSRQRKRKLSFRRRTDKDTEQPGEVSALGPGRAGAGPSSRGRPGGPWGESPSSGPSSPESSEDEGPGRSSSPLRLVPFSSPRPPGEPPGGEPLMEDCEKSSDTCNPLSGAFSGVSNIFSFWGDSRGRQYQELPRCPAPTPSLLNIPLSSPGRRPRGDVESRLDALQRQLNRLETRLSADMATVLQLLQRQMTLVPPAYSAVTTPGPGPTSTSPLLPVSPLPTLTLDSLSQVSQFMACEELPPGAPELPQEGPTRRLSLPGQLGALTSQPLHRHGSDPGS
Sequence of Histamine H3 receptor (Cavia porcellus) (Q9JI35 whole entry): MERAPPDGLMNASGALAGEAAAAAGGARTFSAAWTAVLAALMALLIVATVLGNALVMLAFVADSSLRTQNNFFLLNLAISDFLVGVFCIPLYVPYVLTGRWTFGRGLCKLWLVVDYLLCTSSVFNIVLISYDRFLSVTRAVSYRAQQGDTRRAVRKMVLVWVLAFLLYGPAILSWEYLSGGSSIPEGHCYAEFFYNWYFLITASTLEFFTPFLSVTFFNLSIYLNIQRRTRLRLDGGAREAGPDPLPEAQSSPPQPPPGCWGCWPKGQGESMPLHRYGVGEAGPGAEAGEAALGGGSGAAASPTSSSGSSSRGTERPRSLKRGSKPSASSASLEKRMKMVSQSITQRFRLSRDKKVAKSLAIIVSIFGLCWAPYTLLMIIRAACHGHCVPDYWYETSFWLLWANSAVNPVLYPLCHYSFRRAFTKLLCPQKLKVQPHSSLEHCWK
Sequence of Cytochrome P450 2D6 (P10635 whole entry): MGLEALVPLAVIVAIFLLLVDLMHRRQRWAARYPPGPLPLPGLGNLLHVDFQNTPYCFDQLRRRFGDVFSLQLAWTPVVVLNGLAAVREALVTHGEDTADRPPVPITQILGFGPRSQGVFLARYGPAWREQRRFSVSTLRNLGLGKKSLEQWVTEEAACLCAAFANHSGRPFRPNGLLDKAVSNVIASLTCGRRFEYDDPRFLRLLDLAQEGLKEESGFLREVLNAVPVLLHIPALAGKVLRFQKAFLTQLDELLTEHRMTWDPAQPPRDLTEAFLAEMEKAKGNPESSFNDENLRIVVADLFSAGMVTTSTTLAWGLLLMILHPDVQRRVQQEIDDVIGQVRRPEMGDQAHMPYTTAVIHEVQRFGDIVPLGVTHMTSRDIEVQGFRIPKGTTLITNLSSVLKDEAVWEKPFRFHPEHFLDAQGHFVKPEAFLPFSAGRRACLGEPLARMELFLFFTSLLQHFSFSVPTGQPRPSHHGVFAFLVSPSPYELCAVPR
Sequence of Histamine H3 receptor (Q9Y5N1 whole entry): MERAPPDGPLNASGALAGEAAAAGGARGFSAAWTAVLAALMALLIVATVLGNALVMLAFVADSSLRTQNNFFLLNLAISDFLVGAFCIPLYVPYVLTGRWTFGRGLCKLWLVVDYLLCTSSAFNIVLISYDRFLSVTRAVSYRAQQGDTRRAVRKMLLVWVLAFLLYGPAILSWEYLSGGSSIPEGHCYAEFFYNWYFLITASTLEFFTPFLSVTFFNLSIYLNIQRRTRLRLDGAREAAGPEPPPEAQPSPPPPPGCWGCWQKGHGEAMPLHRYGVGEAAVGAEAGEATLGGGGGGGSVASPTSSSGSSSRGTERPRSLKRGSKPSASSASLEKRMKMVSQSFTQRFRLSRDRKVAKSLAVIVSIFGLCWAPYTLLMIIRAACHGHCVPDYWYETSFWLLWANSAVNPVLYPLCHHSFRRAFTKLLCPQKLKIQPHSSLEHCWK

Activity [7]: Not Active
inhibition (INH) [8]: Not Active
Activity [9]: Not Active
Kp [10]: 0.33
AUC [11]: 4200 ng·h/mL
bioavailability [12]: 80%
AUC(0-inf) [13]: 8400 ng·h/mL
clearance (Plasma [14]): 16.7 mL/min/kg
AUC(0-inf) [15]: 2100 ng·h/mL
half-life [16]: 0.83 h
half-life [17]: 2.3 h
bioavailability [18]: 58%
AUC(0-inf) [19]: 1100 ng·h/mL
half-life [20]: 3.6 h
inhibition (INH) (Cytochrome P450 2D6): Active
inhibition at 0.5 µM (CYP3A4 [21]): 49%
CLH (Hepatocyte): 0.031 mL/h
inhibition at 5 µM (CYP3A4 [22]): 61%
Stability [23]: Stable
Stability [24]: Stable
Stability [25]: Stable
Stability (Plasma [26]): Stable
Stability (Plasma [27]): Stable
Stability (Plasma [28]): Stable
Stability [29]: Stable
Stability (Plasma [30]): Stable
Stability (Plasma [31]): Stable
inhibition [32]: Active
EC50 (Histamine H3 receptor): 0.0009 µM
degraded at 48 h [33]: < 2%
degraded at 48 h [34]: < 2%
degraded at 48 h [35]: < 2%
degraded at 48 h [36]: < 2%
logP [37]: 1.31
Structure (SMILES): Cc1cc(N2CC[C@H](N3CCC[C@@H]3C)C2)ccc1NC(=O)C1CCOCC1
Activity (Rattus norvegicus [1]): Active
Activity (Rattus norvegicus [2]): Active
Activity (Rattus norvegicus [3]): Active
Activity (Cynomolgus monkey): Non-toxic
Activity (Mus musculus): Non-toxic
Activity (Salmonella typhimurium [4]): Non-toxic
IC50 [5]: 18.9 µM
Activity (Salmonella typhimurium [6]): Non-toxic
